Laboratory results reported in publication PMC9664485 (European journal of medicinal chemistry, 2022).
“And” between values parts separate entries of the source, which are not always exact repeats. Equal values may be shown once.

Columns and labels:
[1] = biological target: T1, recombinant human Wip1 (1–420) (Homo sapiens, UniProt O15297); test: Wip1 phosphatase activity inhibition assay; assay type: biochemical; details: for Hill coefficient [n]: variable slope logistic fit of Wip1 inhibition curve
T1 sequence (O15297 1-420): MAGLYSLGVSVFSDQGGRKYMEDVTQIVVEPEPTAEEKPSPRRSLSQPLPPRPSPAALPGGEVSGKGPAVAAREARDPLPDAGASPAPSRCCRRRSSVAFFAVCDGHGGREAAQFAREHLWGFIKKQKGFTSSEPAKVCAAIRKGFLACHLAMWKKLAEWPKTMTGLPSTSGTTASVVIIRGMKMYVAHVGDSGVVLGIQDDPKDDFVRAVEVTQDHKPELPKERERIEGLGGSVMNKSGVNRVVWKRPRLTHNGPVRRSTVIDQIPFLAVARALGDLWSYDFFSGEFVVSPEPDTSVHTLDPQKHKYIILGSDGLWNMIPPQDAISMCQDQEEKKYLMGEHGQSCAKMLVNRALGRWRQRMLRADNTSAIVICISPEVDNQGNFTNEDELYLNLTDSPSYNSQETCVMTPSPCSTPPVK

[2] = biological target: T2, PPM1A (also called PP2Cα) (Homo sapiens, UniProt P35813); test: PPM1A phosphatase specificity assay; assay type: biochemical; details: up to 100 μM; 8 nM PPM1A, 100 μM human p38α (175–185, 180pT) phosphopeptide
T2 sequence (P35813 1-382): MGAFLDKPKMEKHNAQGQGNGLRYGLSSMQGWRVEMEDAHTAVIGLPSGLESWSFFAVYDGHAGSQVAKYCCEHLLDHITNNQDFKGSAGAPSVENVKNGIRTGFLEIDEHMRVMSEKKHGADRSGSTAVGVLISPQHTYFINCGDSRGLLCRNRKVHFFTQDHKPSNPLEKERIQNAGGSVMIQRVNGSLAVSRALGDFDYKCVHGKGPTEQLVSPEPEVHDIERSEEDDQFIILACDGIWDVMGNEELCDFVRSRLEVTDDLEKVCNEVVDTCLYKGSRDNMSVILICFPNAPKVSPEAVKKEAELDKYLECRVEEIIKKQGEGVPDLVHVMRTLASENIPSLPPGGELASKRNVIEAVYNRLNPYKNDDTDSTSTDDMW
How it was run: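 Test compound or DMSO is mixed with the phosphopeptide substrate before PPM1A is added. Buffer: 50 mM Tris·HCl pH 7.5, 0.1 mM EGTA, 1 mM DTT, 1 mM CHAPS, 0.1 mg/mL BSA, 30 mM MgCl2. Incubation runs 7 min at 30 °C. Biomol Green stops the reaction, then colour develops 20 min at room temperature. Released phosphate is read at 620 nm against a phosphate standard curve.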

Question: `O=C(Nc1cccc(Cl)c1)c1cccc(CNc2ccc(C(=O)Nc3cccc(OP(=O)(O)O)c3)cc2CC2CCCCC2)c1` [Compound 40b, 3-(4-((3-((3-chlorophenyl)carbamoyl)benzyl)amino)-3-(cyclohexylmethyl)benzamido)phenyl dihydrogen phosphate] was tested. Which “fold improvement in Wip1 inhibition” value ([1]; compared with 22g) did it give?
Answer: 7 fold

Question: And the “Hill coefficient [n]” value [1]?
Answer: 1.4 ± 0.1

Question: What about the “inhibitory activity against PPM1A” value [2] of the same molecule?
Answer: no inhibitory activity

Question: Which results are given for `O=C(Nc1cccc(Cl)c1)c1cccc(C(=O)Nc2ccc(C(=O)Nc3cccc(OP(=O)(O)O)c3)cc2CC2CCCCC2)c1` [Compound 48a, 3-(4-(3-((3-chlorophenyl)carbamoyl)benzamido)-3-(cyclohexylmethyl)benzamido)phenyl dihydrogen phosphate]?
Answer: Hill coefficient [n] [1]: 5 and 5.1 ± 0.3; inhibitory activity against PPM1A [2]: no inhibitory activity

Question: Which “Hill coefficient [n]” value [1] does the source give for `O=C(Nc1cccc(OP(=O)(O)O)c1)c1ccc(NC(=O)c2cccc(CNc3cccc(Cl)c3)c2)c(CC2CCCCC2)c1` [Compound 48b, 3-(4-(3-(((3-chlorophenyl)amino)methyl)benzamido)-3-(cyclohexylmethyl)benzamido)phenyl dihydrogen phosphate] here?
Answer: 2.3 ± 0.2

Question: And the “inhibitory activity against PPM1A” value [2]?
Answer: no inhibitory activity
